Reference: ChEMBL document CHEMBL1155114, “Kadcoccilactones A-J, triterpenoids from Kadsura coccinea” (J Nat Prod, 2008)
Converted amounts (≈) assume the structure as drawn.

Experiments:
[1] = system: A549; assay: Cytotoxicity against human A549 cells after 72 hrs by SRB assay; type: functional
Method in brief: (§1)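 Human tumor cells seeded in 96-well plates 24 h before treatment, then exposed continuously to a range of compound concentrations for 72 h. Inhibition of cell proliferation read by SRB or MTT staining as named in each line. IC50 derived. Adriamycin (ADR) included as positive control.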

[2] = system: K562; assay: Cytotoxicity against human K562 cells after 72 hrs by SRB assay; type: functional, cell-based; conditions: K562, 72 h; method in brief: as §1
[3] = system: Bel-7402; assay: Cytotoxicity against human Bel7402 cells after 72 hrs by SRB assay; type: functional, cell-based; conditions: Bel-7402, 72 h; method in brief: as §1
[4] = system: A549; assay: Cytotoxicity against human A549 cells after 72 hrs by MTT assay; type: functional, cell-based; conditions: A549, 72 h; method in brief: as §1
[5] = system: K562; assay: Cytotoxicity against human K562 cells after 72 hrs by MTT assay; type: functional, cell-based; conditions: K562, 72 h; method in brief: as §1
[6] = system: Bel-7402; assay: Cytotoxicity against human Bel7402 cells after 72 hrs by MTT assay; type: functional, cell-based; conditions: Bel-7402, 72 h; method in brief: as §1

CC1=CC[C@@H]([C@@H](C)[C@@H]2CC[C@]3(O)[C@@H]4CC[C@H]5C(C)(C)O[C@@H]6CC(=O)O[C@@]65C[C@@]4(O)CC[C@]23C)OC1=O [KADCOCCILACTONE B] was tested, and the IC [1] was over 100 µg/mL, the IC50 [2] was over 100 µg/mL and the IC50 [3] was over 100 µg/mL. The IC50 [4] was over 100 µg/mL, the IC50 [5] was over 100 µg/mL and the IC50 [6] was over 100 µg/mL.
Work on CC1=C[C@@H]([C@@H](O)[C@@H](C)[C@]23CC[C@@]4(CO2)[C@@H]2CC[C@H]5C(C)(C)O[C@@H]6CC(=O)O[C@@]65C[C@@]2(O)CC[C@@]43C)OC1=O [KADCOCCILACTONE G] yielded an IC [1] of over 100 µg/mL, an IC50 [2] of over 100 µg/mL and an IC50 [3] of over 100 µg/mL. It also gave an IC50 [4] of over 100 µg/mL, an IC50 [5] of over 100 µg/mL and an IC50 [6] of over 100 µg/mL.
For CC(=O)O[C@@H]1C[C@H]2C(C)(C)O[C@@H]3CC(=O)O[C@@]32C[C@@]2(O)CC[C@]34O[C@H](C5CC(C)C(=O)O5)[C@@H](C)[C@H]3C[C@H](O)[C@]4(C)[C@H]12 (stereo partly drawn) [KADCOCCILACTONE H], the IC [1] was over 100 µg/mL, the IC50 [2] was over 100 µg/mL and the IC50 [3] was over 100 µg/mL. It also gave an IC50 [4] of over 100 µg/mL, an IC50 [5] of over 100 µg/mL and an IC50 [6] of over 100 µg/mL.
CC1=CC[C@@H]([C@@H](C)[C@]2(O)CC[C@@]3(C)[C@@H]4CC[C@H]5C(C)(C)O[C@@H]6CC(=O)O[C@@]65C[C@@]4(O)CC[C@@]32C)OC1=O [KADCOCCILACTONE A] was tested, and the IC [1] was over 100 µg/mL, the IC50 [2] was over 100 µg/mL and the IC50 [3] was 36.4 µg/mL (≈ 70.5 µM). The IC50 [4] was over 100 µg/mL, the IC50 [5] was over 100 µg/mL and the IC50 [6] was 36.4 µg/mL (≈ 70.5 µM).
COc1cccc2c1C(=O)c1c(O)c3c(c(O)c1C2=O)C[C@@](O)(C(=O)CO)C[C@@H]3O[C@H]1C[C@H](N)[C@H](O)[C@H](C)O1 [DOXORUBICIN] was tested, and the IC [1] was 0.025 µg/mL, the IC50 [2] was 0.011 µg/mL (≈ 0.0202 µM) and the IC50 [3] was 0.01 µg/mL (≈ 0.0184 µM). The IC50 [4] was 0.025 µg/mL (≈ 0.046 µM), the IC50 [5] was 0.011 µg/mL (≈ 0.0202 µM) and the IC50 [6] was 0.01 µg/mL (≈ 0.0184 µM).
Compound CC1=CC([C@H]2O[C@@]34[C@H](C[C@@H]5O[C@@]53[C@@H]3[C@H](O)C[C@H]5C(C)(C)O[C@@H]6CC(=O)O[C@@]65C[C@@]3(O)C[C@@H]4O)[C@@H]2C)OC1=O (stereo partly drawn) [KADCOCCILACTONE J] has an IC [1] of over 100 µg/mL, an IC50 [2] of over 100 µg/mL and an IC50 [3] of over 100 µg/mL. The IC50 [4] was over 100 µg/mL, the IC50 [5] was over 100 µg/mL and the IC50 [6] was over 100 µg/mL.
CC(=O)O[C@@H]1C[C@]2(C)[C@@H]([C@H](C)[C@H]3CC=C(C)C(=O)O3)CC[C@@]2(C)CCC[C@H]2C(C)(C)O[C@@H]3CC(=O)O[C@@]32CC1=O [KADSUPHILACTONE A] showed an IC [1] of 96.6 µg/mL, an IC50 [2] of 50.3 µg/mL (≈ 90 µM) and an IC50 [3] of over 100 µg/mL. It also gave an IC50 [4] of 96.6 µg/mL (≈ 173 µM), an IC50 [5] of 50.3 µg/mL (≈ 90 µM) and an IC50 [6] of over 100 µg/mL.
CC1=C[C@@H]([C@@H](O)[C@@H](C)[C@H]2CC=C3[C@@H]4CC[C@H]5C(C)(C)O[C@@H]6CC(=O)O[C@@]65C[C@@]4(O)CC[C@@]32C)OC1=O [KADCOCCILACTONE E] showed an IC [1] of over 100 µg/mL, an IC50 [2] of over 100 µg/mL and an IC50 [3] of over 100 µg/mL. It also gave an IC50 [4] of over 100 µg/mL, an IC50 [5] of over 100 µg/mL and an IC50 [6] of over 100 µg/mL.
For CC1=CC[C@@H]([C@@H](C)[C@@H]2CC[C@@]3(CO)[C@@H]4CC[C@H]5C(C)(C)O[C@@H]6CC(=O)O[C@@]65C[C@@]4(O)CC[C@]23C)OC1=O [KADCOCCILACTONE C], the IC [1] was over 100 µg/mL, the IC50 [2] was 53.3 µg/mL (≈ 103 µM) and the IC50 [3] was over 100 µg/mL. It also gave an IC50 [4] of over 100 µg/mL, an IC50 [5] of 53.3 µg/mL (≈ 103 µM) and an IC50 [6] of over 100 µg/mL.
CC1=C[C@H]([C@H](O)[C@H](C)[C@@H]2C[C@H]3O[C@]34[C@@H]3CC[C@@H]5C(C)(C)O[C@H]6CC(=O)O[C@]65C[C@]3(O)CC[C@@]24C)OC1=O [MICRANDILACTONE B] showed an IC [1] of over 100 µg/mL, an IC50 [2] of over 100 µg/mL and an IC50 [3] of over 100 µg/mL. It also gave an IC50 [4] of over 100 µg/mL, an IC50 [5] of over 100 µg/mL and an IC50 [6] of over 100 µg/mL.
CC1=CC[C@@H]([C@@H](C)[C@@H]2CC=C3[C@@H]4CC[C@H]5C(C)(C)O[C@@H]6CC(=O)O[C@@]65C[C@@]4(OC=O)CC[C@@]32C)OC1=O [KADCOCCILACTONE D] showed an IC [1] of over 100 µg/mL, an IC50 [2] of over 100 µg/mL and an IC50 [3] of over 100 µg/mL. The IC50 [4] was over 100 µg/mL, the IC50 [5] was over 100 µg/mL and the IC50 [6] was over 100 µg/mL.
CC(=O)O[C@H]1CC([C@H](C)[C@H](O)[C@@H]2C[C@H](C)C(=O)O2)=C2CC[C@]3(O)C[C@]45OC(=O)C[C@@]4(O)OC(C)(C)[C@@H]5CC[C@H]3[C@]21C [KADCOCCILACTONE F] showed an IC [1] of over 100 µg/mL, an IC50 [2] of over 100 µg/mL and an IC50 [3] of over 100 µg/mL. It also gave an IC50 [4] of over 100 µg/mL, an IC50 [5] of over 100 µg/mL and an IC50 [6] of over 100 µg/mL.
CC(=O)O[C@H]1C[C@@H]2[C@H](C)[C@@H](C3CC(C)C(=O)O3)O[C@@]23CC[C@]2(O)C[C@]45OC(=O)C[C@H]4OC(C)(C)[C@@H]5C[C@@H](O)[C@H]2[C@@]13C (stereo partly drawn) [KADCOCCILACTONE I] gave an IC [1] of over 100 µg/mL, an IC50 [2] of over 100 µg/mL and an IC50 [3] of over 100 µg/mL. It also gave an IC50 [4] of over 100 µg/mL, an IC50 [5] of over 100 µg/mL and an IC50 [6] of over 100 µg/mL.
